Screening data as filed in PubChem BioAssay.
Most compounds without a hit are left out; they make up all but 2% or so of the library.
ASAP1 GAP inh – ASAP1 ArfGAP inhibition | Q9ULH1 | ASAP1-stimulated ARF1 GTP hydrolysis, GDP FP detection | inhibition, % at 16.5 µM | 0.19% of 360,000 active | AID 624377; in the data active means inhibition above about 25%;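 further: 0% = vehicle with enzyme and substrate and 100% = no enzyme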
TDP2 absorb – TDP2 (human) inhibition, absorbance primary screen; O95551; recombinant TDP2, T5PNP hydrolysis, p-nitrophenol absorbance 415 nm; inhibition, % at 12.8 µM; 0.34% of 370,000 active; AID 720702;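 active means inhibition above the mean of all tested compounds plus 3 SD, set per campaign, cut at about 25% in these data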;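 further: 0% = DMSO with enzyme and 100% = buffer with substrate but no TDP2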
Target sequence (O95551 whole entry, looked up): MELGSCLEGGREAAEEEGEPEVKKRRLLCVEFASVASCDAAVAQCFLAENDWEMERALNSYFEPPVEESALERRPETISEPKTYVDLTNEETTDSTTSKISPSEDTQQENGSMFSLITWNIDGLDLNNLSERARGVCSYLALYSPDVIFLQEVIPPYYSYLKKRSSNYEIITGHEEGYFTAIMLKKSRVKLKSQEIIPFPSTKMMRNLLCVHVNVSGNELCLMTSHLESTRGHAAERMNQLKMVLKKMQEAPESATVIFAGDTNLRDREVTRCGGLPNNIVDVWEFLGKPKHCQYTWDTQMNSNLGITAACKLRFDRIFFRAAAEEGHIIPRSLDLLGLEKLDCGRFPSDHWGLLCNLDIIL
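System: recombinant human TDP2 / Amount: 120 nM TDP2 per well / Also added: 5 mM T5PNP chromogenic substrate / Doses: 12.8 µM single point, 1% DMSO / Incubation: 2 h at 37 °C / Detection: p-Nitrophenol epi absorbance / Evaluation: % inhibition relative to enzyme-containing and enzyme-free wells / Repeats: singlicate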
LEDGF integ inh – blocks HIV-1 LEDGF/p75-dependent DNA integration | AID 743269 | TR-FRET IN-LEDGF/p75 DNA integration, Eu/Cy5 | inhibition, % at 3.7 µM | 0.64% of 370,000 active;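 active means inhibition above the screen-wide mean plus 3 SD, cut at about 13% in these data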;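 further: signal is the Cy5 over europium emission ratio at 671 and 618 nm; 0% = plate median of compound wells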
UHRF1 MBD2 ctr – blocks human UHRF1 binding to methylated DNA; Q96T88; UHRF1 binding to methylated oligo, TR-FRET; inhibition, % at 4.4 µM; AID 687016; 0.75% of 370,000 active; in the data active means inhibition above about 21%;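 further: UHRF1 SRA domain binding a hemimethylated CpG hairpin DNA probe; 0% = median of test compound wells and 100% = reference inhibitor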
MBD2 inh – MBD2-methylated oligo binding inhibition; Q9UBB5; TR-FRET, MBD2 binding to methylated oligonucleotide; inhibition, % at 4.4 µM; 0.31% of 370,000 active; AID 686964; in the data active means inhibition above about 13%
ARFGAP1 inhibitor – inhibitors of rat ARFGAP1; inhibition, % at 16.5 µM; 0.26% of 360,000 active; Arfgap1-stimulated ARF1 GTP hydrolysis, GDP FP detection;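 active means inhibition above a per-plate limit, mean inhibition of low control wells plus 3 SD, cut at about 25% in these data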;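 further: 0% = DMSO wells with enzyme and 100% = wells lacking Arfgap1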
Target sequence (Q62848 1-136 limits assumed): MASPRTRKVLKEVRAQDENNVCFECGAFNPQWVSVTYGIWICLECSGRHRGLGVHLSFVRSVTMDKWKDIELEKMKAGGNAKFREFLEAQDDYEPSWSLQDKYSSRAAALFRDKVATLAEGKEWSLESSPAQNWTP
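Assay system: purified rat His6-Arfgap1 residues 1-136 (GAP domain); Reagent: human Δ17 ARF1 bound to GTP; Dosing: 16.5 µM single point, 1.26% DMSO; Times: GTP hydrolysis reaction 2 h at 25 °C; Signal: FP, GDP Alexa 633 tracer displaced from anti-GDP antibody, 620/688 nm; Measure: % inhibition from polarization.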
Numbers without * were called inactive; x = no result shown.

SMILES | ASAP1 GAP inh | TDP2 absorb | LEDGF integ inh | UHRF1 MBD2 ctr | MBD2 inh | ARFGAP1 inhibitor
CN1Cc2sc(NC(=S)NC(=O)c3ccccc3)c(C#N)c2CC1(C)C | 6 | -18 | -9 | 29* | 21* | 9
O=c1cc(N2CCN(c3cccc(C(F)(F)F)c3)CC2)[nH]c(=O)n1C1CCCCC1 | x | -6 | 2 | -3 | -2 | x
Cc1ccc(C(=O)NCC(=O)O)o1 | 0 | -5 | 52* | 0 | 1 | 5
COc1cccc([C@H]2NC(=O)C/C=C/[C@@H](C)[C@@H](c3cccc(OC)c3)NC(=O)C/C=C/[C@H]2C)c1 | x | 3 | -1 | 0 | 6 | x
CCNS(=O)(=O)c1ccc(NC(=O)Nc2ccccc2OC)cc1 | 11 | 1 | 6 | 23* | 6 | 10
CCn1c(COc2ccc(C)cc2)nnc1SCC(=O)Nc1ccc(Oc2ccccc2)cc1 | x | 0 | 1 | -1 | -4 | x
Clc1ccc(N2CCN(Cc3c[nH]c4ncccc34)CC2)cc1 | 4 | -5 | -1 | 23* | -3 | -5
C[C@@H]1C=C(C(=O)O)O[C@H](OCc2ccc(CO)cc2)C1 | -3 | 14 | 1 | 55* | 0 | 6
NC(c1ccccc1)c1csc(Nc2ccccn2)n1 (centres undefined) | 0 | 10 | 7 | -2 | 1 | 15
S=C(NC1CCCCC1)N1CCN(Cc2ccccc2)CC1 | -5 | 8 | -2 | 21* | 5 | 4
CC1(c2nnnn2Cc2ccccc2)CCC(=O)N1CCc1ccc(O)cc1 (centres undefined) | 13 | 3 | -2 | 24* | 6 | 17
O=C1N2Cc3ccccc3C2CS(=O)(=O)N1CCc1ccccc1 (centres undefined) | x | -4 | 4 | -1 | 3 | x
CCCc1c2c(cc3c(=O)cc(C(=O)OCC)oc13)CCCC2 | -4 | 0 | 0 | 74* | 4 | 2
CCOc1ccc(CNC(=S)N/N=C\c2ccc([N+](=O)[O-])cc2)cc1 | 10 | -3 | -1 | -3 | 1 | 8
O=C(CCc1ccccc1)N[C@@H]1c2ccccc2CC[C@H]1OCc1ccccc1 | 2 | -9 | 6 | 23* | 5 | -12
Cc1ccc(/C(N)=N/OC(=O)Cc2cccc3ccccc23)cc1 | 1 | -8 | 0 | 24* | 6 | -11
N=C1/C(=C\c2ccc(Br)o2)C(=O)N=C2SC(CC(=O)N3CCOCC3)=NN12 | 5 | 5 | 22* | 18 | 0 | -1
c1cc2cc(-c3c(-c4ccc5c(c4)OCO5)noc3-c3ccsc3)ccc2[nH]1 | 14 | -6 | 1 | -2 | 2 | 29*
COc1ccc(C(C)(O)c2nc(-c3ccc4ccccc4c3)cs2)cc1 (centres undefined) | -10 | -3 | 4 | 34* | -7 | 7
COC(=O)[C@H](C)NC(=O)[C@@H]1CCCN1C(=O)CNP(=O)(OCc1ccccc1)OCc1ccccc1 | x | 7 | 1 | -1 | 2 | x
COc1cc(NC(=O)[C@H]2O[C@@H](n3ccc(N)nc3=O)[C@H](O)[C@@H]2O)cc(OC)c1OC | 1 | 0 | -2 | 43* | 4 | -5
Cc1cccc(OCC(=O)N(Cc2nnc(-c3ccccc3Cl)o2)C2CC2)c1 | -13 | -13 | -8 | 68* | -2 | -1
COc1ccc(C(C)NC(=O)c2ccccc2Br)cc1OC (centres undefined) | 6 | 2 | -2 | -1 | -3 | 3
O=C(COC(=O)C1CCCCC1)Nc1cc([N+](=O)[O-])ccc1F | 1 | -2 | -3 | -3 | 0 | 8
Cc1cc(C)c(S(=O)(=O)/N=C2\C=C(Nc3ccc(C(=O)O)cc3)C(=O)c3ccccc32)c(C)c1 | 21 | 84* | 43* | 8 | -3 | -1
SMILES | ASAP1 GAP inh | TDP2 absorb | LEDGF integ inh | UHRF1 MBD2 ctr | MBD2 inh | ARFGAP1 inhibitor
O=S(=O)(NCC(c1cccnc1)N1CCOCC1)c1ccc(Cl)cc1 (centres undefined) | 13 | 9 | 1 | 25* | -6 | -1
CC(C)(C)c1csc(NC(=O)Cc2ccc(S(=O)(=O)N3CCOCC3)s2)n1 | 3 | -3 | 1 | 76* | -2 | 7
Cc1ccc(C)c(C(C)NC(=O)c2ccccc2Br)c1 (centres undefined) | -9 | -5 | -3 | 22* | 0 | 12
CCC(=O)Nc1nc2ccccc2n1Cc1ccccc1Cl | -5 | 9 | 12 | 17 | -6 | -11
CCN(CC)CCNc1ncnc2c1sc1nc(N3CCCC3)c3c(c12)CC(C)(C)OC3 | -8 | -16 | 3 | 23* | 7 | -7
CC1(c2nnnn2C2CCCCC2)CCCC(=O)N1CCc1ccc(O)cc1 (centres undefined) | x | -2 | -1 | 1 | -4 | x
COc1ccc(Sc2ccccc2CN(C)C)cc1OC | -8 | -3 | 3 | 2 | -1 | 5
Cc1ccc(-n2c(SCC(=O)c3ccccc3Br)nnc2-c2ccncc2)cc1 | x | 1 | -2 | 0 | 6 | x
COC(=O)C1CN(Cc2ccccc2)CCS(=O)(=O)N1Cc1ccc(OC)cc1 (centres undefined) | x | -4 | 4 | 3 | 0 | x
COC(=O)[C@]12C[C@H](CC(=O)NCCc3ccccc3OC)C(=O)N(Cc3ccc4c(c3)OCO4)C1=C[C@H](C(C)C)O[C@@H]2C1CC1 | x | -3 | 4 | 0 | 5 | x
Cc1ccc(CN2CCCCC(NC(=O)Nc3ccccc3-c3ccccc3)C2=O)cc1 (centres undefined) | x | -6 | 2 | 2 | -6 | x
CCn1cc(CCC(=O)NCc2ccccc2OC)c2ccccc21 | -4 | -4 | 7 | 22* | 4 | -3
C[C@H]1[C@@H](N(C)C)CC[C@@]23CCCN2C(=O)CCC[C@@H]13 | x | 1 | 0 | -2 | -2 | x
C=CCN1C(=O)[C@@H](CC(=O)NCc2ccc(OC)c(OC)c2)[C@]2(C(=O)OCC)CCCCC/C=C/12 | x | -5 | -5 | -1 | -2 | x
C=CCNC(=O)CN(C(=O)Cc1ccc(Cl)cc1)c1cccc(Br)c1 | x | -2 | 4 | -2 | -2 | x
